Here are results for 14 compounds from ChEMBL document CHEMBL4270645, “Structure-activity relationship study of hypoxia-activated prodrugs for proteoglycan-targeted chemotherapy in chondrosarcoma” (Eur J Med Chem, 2018).

Data set [1] deals with Aggrecan core protein (Bos taurus) (UniProt P13608). Put plainly: Binding affinity to bovine articular cartilage aggrecan at 500 uM by SPR analysis. Put shortly: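 Aggrecan immobilised on sensor chip, free sites blocked with 1 M ethanolamine pH 8.5. Primary screen as binding level at 500 µM analyte in HBS-P+ running buffer, 30 µL/min, 600 s association, 200 s dissociation. Response corrected against a flow cell without aggrecan; regeneration with 2 M NaCl, 150 s.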
Chain of Aggrecan core protein (Bos taurus) (P13608 whole entry): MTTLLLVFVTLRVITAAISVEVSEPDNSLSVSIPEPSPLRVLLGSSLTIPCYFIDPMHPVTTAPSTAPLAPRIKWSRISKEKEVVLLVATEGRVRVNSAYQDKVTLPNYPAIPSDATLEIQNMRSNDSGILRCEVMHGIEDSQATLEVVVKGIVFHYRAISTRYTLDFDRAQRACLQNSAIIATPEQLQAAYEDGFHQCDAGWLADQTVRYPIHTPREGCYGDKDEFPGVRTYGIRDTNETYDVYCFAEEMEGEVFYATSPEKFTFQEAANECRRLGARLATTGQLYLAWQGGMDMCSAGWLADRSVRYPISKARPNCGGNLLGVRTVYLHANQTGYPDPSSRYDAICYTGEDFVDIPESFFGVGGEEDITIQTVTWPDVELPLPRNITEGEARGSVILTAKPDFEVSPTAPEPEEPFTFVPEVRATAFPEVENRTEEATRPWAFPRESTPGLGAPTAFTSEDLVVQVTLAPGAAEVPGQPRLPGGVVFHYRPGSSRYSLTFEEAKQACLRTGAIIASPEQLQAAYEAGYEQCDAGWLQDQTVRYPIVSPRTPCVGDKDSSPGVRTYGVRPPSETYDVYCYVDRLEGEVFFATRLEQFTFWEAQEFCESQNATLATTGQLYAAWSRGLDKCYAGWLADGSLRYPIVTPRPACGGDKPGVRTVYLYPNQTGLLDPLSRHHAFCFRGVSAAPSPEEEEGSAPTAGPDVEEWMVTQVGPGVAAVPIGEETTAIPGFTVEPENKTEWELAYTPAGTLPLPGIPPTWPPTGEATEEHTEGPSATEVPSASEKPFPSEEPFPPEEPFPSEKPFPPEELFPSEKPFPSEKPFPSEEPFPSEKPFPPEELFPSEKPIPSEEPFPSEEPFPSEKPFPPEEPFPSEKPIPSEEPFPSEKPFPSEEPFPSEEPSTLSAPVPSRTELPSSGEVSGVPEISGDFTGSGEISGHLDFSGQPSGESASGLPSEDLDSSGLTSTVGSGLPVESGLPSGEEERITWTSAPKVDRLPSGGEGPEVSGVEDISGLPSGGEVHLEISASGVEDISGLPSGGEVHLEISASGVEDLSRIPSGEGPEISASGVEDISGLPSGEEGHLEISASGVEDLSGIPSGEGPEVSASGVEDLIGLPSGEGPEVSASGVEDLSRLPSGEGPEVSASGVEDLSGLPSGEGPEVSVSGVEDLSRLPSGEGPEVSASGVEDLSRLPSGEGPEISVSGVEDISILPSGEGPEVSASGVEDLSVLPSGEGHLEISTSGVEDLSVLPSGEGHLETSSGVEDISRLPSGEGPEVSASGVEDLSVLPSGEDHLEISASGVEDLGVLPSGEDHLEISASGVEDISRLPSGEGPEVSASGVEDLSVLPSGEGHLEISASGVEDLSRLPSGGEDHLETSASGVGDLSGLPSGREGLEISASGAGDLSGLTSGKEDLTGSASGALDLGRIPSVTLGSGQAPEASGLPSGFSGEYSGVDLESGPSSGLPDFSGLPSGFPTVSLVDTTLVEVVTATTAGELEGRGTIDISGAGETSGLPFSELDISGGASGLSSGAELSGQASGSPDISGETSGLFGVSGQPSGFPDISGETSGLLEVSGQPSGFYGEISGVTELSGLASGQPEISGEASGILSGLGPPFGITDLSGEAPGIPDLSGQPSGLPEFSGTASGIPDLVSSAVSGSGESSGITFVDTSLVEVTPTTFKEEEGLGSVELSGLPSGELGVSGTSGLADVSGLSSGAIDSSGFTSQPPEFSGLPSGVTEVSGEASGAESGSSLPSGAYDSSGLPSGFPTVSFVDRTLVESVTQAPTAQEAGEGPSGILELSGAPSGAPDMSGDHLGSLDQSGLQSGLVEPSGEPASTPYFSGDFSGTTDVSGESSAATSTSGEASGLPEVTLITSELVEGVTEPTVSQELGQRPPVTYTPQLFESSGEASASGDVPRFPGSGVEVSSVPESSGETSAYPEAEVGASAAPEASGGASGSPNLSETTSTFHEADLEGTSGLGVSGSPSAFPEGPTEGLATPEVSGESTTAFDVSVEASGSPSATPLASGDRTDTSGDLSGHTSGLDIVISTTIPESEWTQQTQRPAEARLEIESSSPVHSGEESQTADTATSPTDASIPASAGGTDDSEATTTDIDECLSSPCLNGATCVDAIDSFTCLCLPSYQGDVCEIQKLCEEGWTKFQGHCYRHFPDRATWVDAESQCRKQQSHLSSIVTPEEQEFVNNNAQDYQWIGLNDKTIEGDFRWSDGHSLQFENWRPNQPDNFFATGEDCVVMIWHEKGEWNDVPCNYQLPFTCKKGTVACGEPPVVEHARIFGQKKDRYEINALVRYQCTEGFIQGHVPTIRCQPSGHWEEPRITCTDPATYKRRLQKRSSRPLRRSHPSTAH

Another data set deals with Aggrecan core protein (Bos taurus, UniProt P13608). Put plainly: Binding affinity to bovine articular cartilage aggrecan by SPR analysis.
Chain of Aggrecan core protein (P13608 whole entry): as above
In data set [2] the test system is H-EMC-SS. As to the kind of experiment: Antiproliferative activity against human HEMC-SS cells treated for 24 hrs under normoxic condition followed by compound wash-out and incubated under normoxic condition for 48 hrs by alamar blue assay. It is filed as cell-based. The gist of the method:
(§1)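 HEMC-SS chondrosarcoma cells (DMEM/F12, 10% FCS, gentamicin) seeded 20.10^3/well, adhered overnight; drug dilution series added, final DMSO 0.5%. Exposed 24 h under normoxia (21% O2, 5% CO2, 37°C) or hypoxia (N2, O2<0.3%, 37°C), then washed with PBS and grown 48 h in normoxia. AlamarBlue viability; IC50 = 50% growth inhibition; at least triplicate, mean ± SD.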

For data set [3], the system named is H-EMC-SS. Put plainly: Antiproliferative activity against human HEMC-SS cells treated for 24 hrs under hypoxic condition followed by compound wash-out and incubated under normoxic condition for 48 hrs by alamar blue assay. It is filed as functional, cell-based. The gist of the method: as §1
In data set [4] the test system is H-EMC-SS. Put plainly: Selectivity index, ratio of IC50 for human HEMC-SS cells under normoxic condition to IC50 for human HEMC-SS cells under hypoxic condition. The data set is classed as functional.
Data set [5] in a line: Prodrug activation in pH 7.4 PBS buffer assessed as 25 ug/ml Escherichia coli nitroreductase-mediated corresponding phosphoramidate anion formation by measuring half life at 37 degC in presence of NADPH by RP-HPLC analysis. Particulars: isolated protein. The gist of the method: (§2)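 Recombinant E. coli nitroreductase (final 25 or 15 µg/mL) with prodrug 17 µM and NADPH 0.9 mM final, in 10 mM sodium phosphate pH 7.4, 37°C. Aliquots over 2 h run on C18 RP-HPLC; remaining prodrug from peak area at 322 nm. Enzyme-free NADPH controls run in parallel.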

A short description of data set [6]: Prodrug activation in pH 7.4 PBS buffer assessed as 15 ug/ml Escherichia coli nitroreductase-mediated corresponding phosphoramidate anion formation by measuring half life at 37 degC in presence of NADPH by RP-HPLC analysis. Particulars: isolated protein. The gist of the method:
as §2

Data set [7] in a line: Chemical stability in pH 7.4 sodium phosphate buffer assessed as drug metabolism at 17 uM at 37 degC after 24 hrs by RP-HPLC analysis. The data set is classed as physicochemical. Particulars: read-out: Drug metabolism. Put shortly: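 Prodrug at 17 µM in 10 mM sodium phosphate pH 7.4 with 0.13% DMSO, 37°C. Aliquots over 24 h run directly on C18 RP-HPLC (H2O/ACN gradient with 15 mM TFA). Remaining prodrug calculated from peak area at 322 nm.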

Data set [8] is described as follows: Stability in rabbit plasma at 37 degC after 24 hrs by 31P NMR analysis. The data set is classed as ADME, cell-free, Oryctolagus cuniculus. Put shortly: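 Heparinised rabbit blood centrifuged (4°C, 1300 g, 10 min) to give plasma. About 10 mg prodrug in 90 µL CH3CN plus 330 µL plasma, followed by 31P NMR at 37°C over 24 h; peak areas, average of two runs.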

A short description of data set [9]: Chemical stability in 3 equiv sodium dithionite/CH3CN,/cacodylate buffer at pH 7.4 at 37 degC after 24 hrs by 31P NMR analysis. The data set is classed as physicochemical. Particulars: pH 7.4, 24 h.
The nature of data set [10]: Prodrug activation in 3 equiv sodium dithionite/CH3CN,/cacodylate buffer at pH 7.4 assessed as bis(2-chloroethyl)phosphoramidate anion formation by measuring half life at 37 degC by 31P NMR analysis. The data set is classed as physicochemical. The gist of the method:
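Incubation with 3 equiv sodium dithionite in CH3CN/0.1 M cacodylate buffer pH 7.4, probe at 37°C. 31P NMR spectra over 24 h against coaxial Ph3PO reference (26 ppm). Parent loss and phosphoramidate anion formation quantified from peak areas; average of two runs.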

Data set [11] is described as follows: Prodrug activation in pH 7.4 PBS buffer assessed as 15 to 25 ug/ml Escherichia coli nitroreductase-mediated bis(2-chloroethyl)phosphoramidate anion formation by measuring half life at 37 degC in presence of NADPH by RP-HPLC analysis. The conditions noted are these: isolated protein. Put shortly:
as §2

Each structure is given as a SMILES string. The source made the active and inactive calls. The rule behind the calls is not given here. A value given as a limit tells only on which side of the number the result lay.

As for `CC[N+](CC)(CC)CCCNP(=O)(OCc1cnc([N+](=O)[O-])n1C)N(CCCl)CCCl.[I-]` (stereo not drawn), the outcome in [1] was Active. This compound also displayed a Kd on Aggrecan core protein of 3490 µM. Also, the IC50 in the data set with H-EMC-SS [2] came to 9.7 µM; in the data set on H-EMC-SS [3], 1.4 µM. For the same compound, in the data set on H-EMC-SS [4], the “Ratio IC50” value is given as 7.

Take `Cn1c(COP(=O)(NCCC[N+](C)(C)C)N(CCCl)CCCl)cnc1[N+](=O)[O-].[I-]` (stereo not drawn): the result in data set [1] was Active. The compound also gave a Kd on Aggrecan core protein of 1290 µM. The results for the IC50 in the data set with H-EMC-SS [2] and in the data set with H-EMC-SS [3] were 29.3 µM and 4.3 µM, respectively. Also, the “Ratio IC50” value in the data set with H-EMC-SS [4] is recorded as 7. The values for the t1/2 in data set [5] and in data set [6] were 5 min and 15 min, respectively.

Take `CC[N+](C)(CCCCNP(=O)(OCc1cnc([N+](=O)[O-])n1C)N(CCCl)CCCl)Cc1ccccc1.[I-]` (stereo not drawn): the outcome in [1] was Active. The same compound showed an equilibrium dissociation constant (Kd) at Aggrecan core protein of 2100 µM. For the same compound, the IC50 in the data set with H-EMC-SS [2] came to 40.7 µM; in the data set with H-EMC-SS [3] it was 1.7 µM. Further, the “Ratio IC50” value with H-EMC-SS [4] is 24. Also, the degraded at 24 h, 17 µM in data set [7] is less than 5%. The Stability entry in [8] and in data set [9] was “Stable” each time. In addition, the t1/2 was less than 2 min in [10] and less than 1 min in data set [11].

On to `Cn1c(COP(=O)(NCCCCC[N+](C)(C)C)N(CCCl)CCCl)cnc1[N+](=O)[O-].[I-]` (stereo not drawn), for which the result in data set [1] was Active. In addition, binding at Aggrecan core protein was characterised by a dissociation constant (Kd) of 4220 µM. The IC50 with H-EMC-SS [2] amounted to 25.8 µM; in the data set with H-EMC-SS [3], 2.4 µM. Also, in the data set on H-EMC-SS [4], the “Ratio IC50” value is 11.

Turning to `Cn1c(COP(=O)(NCC[N+](C)(C)Cc2ccccc2)N(CCCl)CCCl)cnc1[N+](=O)[O-].[I-]` (stereo not drawn), in data set [1], the result was Active. At Aggrecan core protein, the Kd is 2900 µM. The IC50 with H-EMC-SS [2] is 6.4 µM; in the data set with H-EMC-SS [3] it was 1.1 µM. Besides, the “Ratio IC50” value with H-EMC-SS [4] was 6.

For `Cn1c(COP(=O)(NCCC[N+](C)(C)Cc2ccccc2)N(CCCl)CCCl)cnc1[N+](=O)[O-].[I-]` (stereo not drawn), the result in data set [1] was Active. On Aggrecan core protein, this compound displayed a Kd of 2990 µM. Moreover, the IC50 in the data set with H-EMC-SS [2] is 5.4 µM; in the data set on H-EMC-SS [3], 0.4 µM. For the same compound, the “Ratio IC50” value in the data set with H-EMC-SS [4] came to 14.

On to `CC[N+](C)(CCCCCNP(=O)(OCc1cnc([N+](=O)[O-])n1C)N(CCCl)CCCl)Cc1ccccc1.[I-]` (stereo not drawn), for which the outcome in [1] was Active. Further, the Kd on Aggrecan core protein was 3470 µM. Moreover, the half-inhibitory concentration (IC50) with H-EMC-SS [2] came to 12.9 µM; in the data set on H-EMC-SS [3], 0.8 µM. For the same compound, the “Ratio IC50” value with H-EMC-SS [4] amounted to 16.

With `Cn1c(COP(=O)(NCCBr)NCCBr)cnc1[N+](=O)[O-]` [EVOFOSFAMIDE], the 50% inhibitory concentration (IC50) is 2.9 µM in the data set on H-EMC-SS [2] and 0.13 µM in the data set on H-EMC-SS [3]. Moreover, the “Ratio IC50” value with H-EMC-SS [4] was found to be 23.

As to `CC[N+](C)(C)CCCCCNP(=O)(OCc1cnc([N+](=O)[O-])n1C)N(CCCl)CCCl.[I-]` (stereo not drawn), in data set [1], the outcome was Active. The same compound displayed a Kd on Aggrecan core protein of 3560 µM. In addition, the IC50 with H-EMC-SS [2] was 15.8 µM; in the data set with H-EMC-SS [3] it was 1.5 µM. The “Ratio IC50” value with H-EMC-SS [4] was determined as 11.

As to `CC[N+](C)(CCCNP(=O)(OCc1cnc([N+](=O)[O-])n1C)N(CCCl)CCCl)Cc1ccccc1.[I-]` (stereo not drawn), the values for the IC50 in the data set on H-EMC-SS [2] and with H-EMC-SS [3] were 20.8 µM and 2.1 µM, respectively. Moreover, the “Ratio IC50” value in the data set on H-EMC-SS [4] is listed as 10.

For `Cn1c(COP(=O)(NCCCCC[N+](C)(C)Cc2ccccc2)N(CCCl)CCCl)cnc1[N+](=O)[O-].[I-]` (stereo not drawn), the result in data set [1] was Active. This compound also came in with a Kd on Aggrecan core protein of 2550 µM. Moreover, the IC50 worked out at 28.9 µM with H-EMC-SS [2] and 2.8 µM with H-EMC-SS [3]. Besides, in the data set with H-EMC-SS [4], the “Ratio IC50” value is listed as 10.

Consider `CC[N+](C)(C)CCCCNP(=O)(OCc1cnc([N+](=O)[O-])n1C)N(CCCl)CCCl.[I-]` (stereo not drawn), for which, in data set [1], the outcome was Active. Moreover, the Kd at Aggrecan core protein came to 2020 µM. In addition, the results for the IC50 in the data set with H-EMC-SS [2] and in the data set with H-EMC-SS [3] were 10.2 µM and 1.5 µM, respectively. In the data set with H-EMC-SS [4], the “Ratio IC50” value turned out to be 7.

For the compound `Cn1c(COP(=O)(NCCCC[N+](C)(C)Cc2ccccc2)N(CCCl)CCCl)cnc1[N+](=O)[O-].[I-]` (stereo not drawn), in [1], the result was Active. This compound also showed a Kd on Aggrecan core protein of 5270 µM. Moreover, the IC50 with H-EMC-SS [2] is 18 µM; with H-EMC-SS [3] it was 1.8 µM. In the data set on H-EMC-SS [4], the “Ratio IC50” value is given as 10.

Turning to `CC[N+](C)(CC)CCCCNP(=O)(OCc1cnc([N+](=O)[O-])n1C)N(CCCl)CCCl.[I-]` (stereo not drawn), in data set [1], the result was Active. Moreover, the affinity on Aggrecan core protein, expressed as Kd, was 4970 µM. Moreover, the IC50 is 13.4 µM in the data set on H-EMC-SS [2] and 2.4 µM in the data set on H-EMC-SS [3]. Further, the “Ratio IC50” value in the data set on H-EMC-SS [4] is on record as 6.
